Laboratory results: ChEMBL document CHEMBL1124260, “Synthesis and antitumor activity of quaternary ellipticine glycosides, a series of novel and highly active antitumor agents” (1988)

Key:
Mus musculus [1] = test: Antitumor activity against ip implanted L1210 leukemia in mouse after ip administration of 2.5 mg/kg for 5 days expressed as increase in mean life span; assay type: functional; settings: 120 h, route intraperitoneal
Outline: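 Drug was dissolved in 0.9% NaCl, diluted just before use and given ip once daily for 5 consecutive days, starting 24 h after transplant. ILS % = mean survival time of treated vs control mice, observed for 80 days.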

Mus musculus [2] = test: Number of survivors out of 6 ip implanted L1210 leukemia mouse tested after 80 days at 2.5 mg/kg; assay type: functional; settings: route intraperitoneal
Outline: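 Female BDF1 mice implanted ip with ascitic fluid holding 10^5 L1210 cells. Saline-dissolved drug given ip daily on days 1-5, starting 24 h after implant. Six mice per dose group, followed 80 days. Survivors/total counted at day 80; ILS % from mean survival time vs controls.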

## Cc1c2cc[n+]([C@H]3O[C@@H](CO)[C@H](O)[C@@H](O)[C@@H]3O)cc2c(C)c2c1[nH]c1ccc(O)cc12.[Br-]
Mus musculus [1]
  ILS at 2.5 mg/kg: 58%
Mus musculus [2]
  Cures: 0
